Source: ChEMBL document CHEMBL4513216, “Probing the Open Global Health Chemical Diversity Library for Multistage-Active Starting Points for Next-Generation Antimalarials” (ACS Infect Dis, 2020)

Experiment: Toxicity liver stage against HepG2, at 10uM
Assay type: cell-based
Design: test concentration 10 uM, cell line HepG2-A16-CD81EGFP
Settings: human, HepG2-A16-CD81EGFP cells; read-out: INHIBITION
In short: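 Uninfected HepG2-A16-CD81EGFP cells, 3 × 10^3 per well, 1536-well, plated on prespotted compound at 10 μM final, parasite-free screening media added to match infected plates; puromycin 10 μM positive, DMSO 0.5% negative; run in parallel with 48 h PbLuc assay at 37 °C, 5% CO2; viability by CellTiter-Glo luminescence, normalized to controls.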

Row | Structure (SMILES) | cytotoxicity at 10 µM [%]
1 | CC(=O)N1CC[C@H](c2nc3cc(F)ccc3o2)C1 | 0.835
2 | CC(C)(C)CN[C@@H]1CO[C@H](CNC(=O)Nc2ccccc2)[C@H]1O | 6.98
3 | O=C(NC[C@H]1C[C@@H]2CCN1C[C@@H]2CN1CCOCC1)Nc1ccsc1 | 1.03
4 | COCCNC(=O)c1ccc2c(=O)n3c(nc2c1)CCCCC3 | 5.53
5 | CCOC(=O)CNC(=O)NCc1cccn1Cc1ccccc1 | 9.71
6 | CN(C)C(=O)CN1CCC2(CC1)CC(=O)c1ccc3ccccc3c1O2 | 6.17
7 | COC(=O)CN1Cc2cc3c(cc2NCCC1=O)OCO3 | -8.1
8 | CC(C)COC(=O)N1CC(=O)N(CCc2ccccc2)CC(O)C1 (centres undefined) | -16.6
9 | Cc1cnc2n(c1=O)C(CC(=O)NCc1cccnc1)CS2 (centres undefined) | 4.22
10 | COc1ccc(CC(C)(O)CNC(=O)Cc2cccs2)cc1 (centres undefined) | 14.7
11 | O=S(=O)(NCC1(O)CCOCC1)c1c(F)cccc1F | -4.97
12 | CC(=O)N(C)CC(=O)Nc1cnc(-n2ccnc2)nc1 | -9.69
13 | O=C(Cn1ccc2ccccc21)N1CCC(Oc2cnccn2)CC1 | 4.61
14 | O=C(Cn1c(=O)oc2ccccc21)NCC1(O)CCc2ccccc2C1 (centres undefined) | 5.37
15 | COc1ccccc1CN1CCC2(CCC(C(=O)N(C)C)O2)CC1 (centres undefined) | 0.493
16 | N#Cc1ccc(C(=O)N2CCC3(CC2)CC3)cc1 | 3.56
17 | CCc1ccc2c(C3CN(S(C)(=O)=O)C3)ncn2c1 | 10.6
18 | Cc1ncoc1C(=O)N1C[C@@H]2CN(CC3CC3)CCO[C@@H]2C1 | 9.23
19 | Cc1ncsc1CN1C[C@@H]2CN(Cc3cccnc3)CCO[C@@H]2C1 | 5.05
20 | O=C(NC1CCCCC1)N1C[C@@H]2OCCN(C(=O)c3ccco3)[C@@H]2C1 | -152
21 | COCC(=O)N1CC2(CCN(c3ccccc3)C2)C1 | 10.1
22 | CC(C)NC(=O)[C@H]1C[C@@H]2[C@@H](C1)OCCN2Cc1ccncc1 | 6.62

Row | Structure (SMILES) | cytotoxicity at 10 µM [%]
23 | c1ccc(CN2CCN3C[C@H](Oc4cccnc4)C[C@H]3C2)nc1 | 6.59
24 | CC(C)Nc1ccc2nc(C3CCNCC3)nn2c1 | -6.75
25 | COCC(=O)N1CCC2(CC1)CC(c1cnn(C)c1)C(=O)N2 (centres undefined) | 7.25
26 | COCc1nc2nc(O)c3c(n2n1)NC(=O)CC3c1ccc(SC)cc1 (centres undefined) | 1.22
27 | CN(C)CCCNC(=O)c1ccccc1NC(=O)c1ccccc1Cl | -0.986
28 | CC(C)C[C@H](NC(=O)Cc1csc(-c2cccc(Cl)c2)n1)C(=O)O | 3.51
29 | COc1ccc(C2=C(C)C(N3CCc4ccccc43)=NS2(=O)=O)cc1 | -4.66
30 | N#Cc1ccc(OC2CCN(C(=O)c3ccc4c(c3)OCO4)CC2)nc1 | -14.7
31 | O=C1CC(c2ccsc2)c2sc(C(=O)O)c(-c3ccccc3)c2N1 (centres undefined) | 15.2
32 | CC(C)Oc1ncnc2c1CCN(Cc1cccs1)CC2 | -0.935
33 | CCn1cc(S(=O)(=O)N2CCN(S(=O)(=O)c3ccc(Br)s3)CC2)cn1 | 6.24
34 | CCc1noc(C2CCCCN2C(=O)c2sccc2C)n1 (centres undefined) | 10.3
35 | Fc1cccc(Cc2cncc(C3CCCN3C3CCOCC3)n2)c1 (centres undefined) | -0.685
36 | Cc1ccnn1CCNC(=O)C1CCN(S(=O)(=O)c2ccc(F)cc2)C1 (centres undefined) | -32
37 | Cc1noc2nc(C3CCCN(Cc4cccnc4)C3)cc(C(F)F)c12 (centres undefined) | -30.3
38 | Cc1cc(-c2cnc(NC3CCCC3)nc2-c2ccoc2)on1 | -20.9
39 | Cc1ccc([C@]2(O)CC[C@H]3CN(Cc4cccnc4)C[C@H]32)nc1 | -12.6
40 | COc1ccc(OC)c(CN2CCC(c3cc(O)nc(C)n3)C2)c1 (centres undefined) | -15
41 | CC(=O)N1CCN(c2ccc(Cl)nn2)C(=O)C1 | 6.69
42 | O=C(c1ccc(Cl)cc1)N1CCC(N2CCCNC2=O)CC1 | 8.55
43 | CC(C)CN(CC(O)c1ccccc1)C(=O)NC(C)C (centres undefined) | -3.96
44 | Cc1cc(C(=O)N(CC(=O)O)CC(C)C)ccc1F | -6.07

Row | Structure (SMILES) | cytotoxicity at 10 µM [%]
45 | Cc1csc(N(C)C(=O)C2CC(=O)N(c3ccccc3Cl)C2)n1 (centres undefined) | 11.8
46 | Cc1nnc(CN(C)CC(=O)N2CCCN(C3CCCC3)CC2)n1C | 7.1
47 | COCCN(C(=O)c1nc(-c2ccco2)sc1C)C1CC1 | -8.96
48 | CC(=O)N(Cc1ncc(C)o1)C1CCN(CCn2cccn2)C1 (centres undefined) | 6.49
49 | CCNC(=O)N(C)CCCc1n[nH]c(N)c1C#N | 10.3
50 | CC1(C)CN(CC(F)(F)F)CCN1CC(=O)N1CCCCC1 | 13.2
51 | Fc1ccc(C2CN(c3ncnc4[nH]ncc34)CCO2)cc1 (centres undefined) | 27.1
52 | CN(CC(=O)NCc1ccco1)Cc1nc2c(s1)CCCC2 | 13.6
53 | COCCCSc1ccc(NC(=O)Nc2cn[nH]c2)cc1 | 2.54
54 | Cc1ccc(S(=O)(=O)N2CCN(C)c3ccncc32)cc1F | 9.21
55 | CN1CCCN(C(=O)c2nc3c(o2)CN(S(C)(=O)=O)C3)CC1 | -117
56 | CCOc1ncnc2c1CCN(S(=O)(=O)c1ccccc1)CC2 | -110
57 | CCOCC1CN(S(=O)(=O)CC)Cc2nn(C)cc21 (centres undefined) | -111
58 | CC(C)n1ccc(-c2cc(C(=O)N3CCCC3)c3ccccn23)n1 | -2.7
59 | Cc1noc(C)c1C(=O)N1CC[C@H]2C[C@@H](c3nccs3)O[C@@H]2C1 | -1.62
60 | CC(=O)Nc1nc2c(s1)C1(CCCC1)Nc1ccccc1S2 | -9.99
61 | CN1CCCN(c2nccc(-c3c[nH]c4ccc(Br)cc34)n2)CC1 | -9.99
62 | CCOc1ccc(-c2ccnc(COc3ccccc3)n2)cc1C(=O)O | -1.84
63 | Cc1nc2cc(NC(=O)Cn3ncc(N4CCCC4)cc3=O)ccc2s1 | 2.01
64 | CO[C@H]1C[C@@H](O)C12CCN(Cc1nc(C(F)(F)F)no1)CC2 | -4.7
65 | Cc1nc(N(Cc2ccncc2)CC2CCCO2)c2ccsc2n1 (centres undefined) | -155
66 | O=C(O)c1cc(-c2ccoc2)cc(S(=O)(=O)N2CCSCC2)c1 | 0.49

Row | Structure (SMILES) | cytotoxicity at 10 µM [%]
67 | CCN(C)c1nccc(N2CCN[C@H]3CS(=O)(=O)C[C@H]32)n1 | 7.85
68 | Cc1nc(CN(C)CC2CCCN(CCc3ccc(Cl)cc3)C2)no1 (centres undefined) | 8.15
69 | CCS(=O)(=O)c1ncc(CN2CCOCC2)n1CCCc1ccccc1 | 7.57
70 | COC(C)(C)C(=O)NCC1CCN(Cc2cc3ccccc3[nH]2)C1 (centres undefined) | 5.85
71 | COCc1noc(Cn2c(C)cc(C(F)(F)F)cc2=O)n1 | 2.65
72 | O=C(c1ccc(S(=O)(=O)NCc2ccon2)cc1)N1CCNCC1 | 2.59
73 | COCCCN1CC2(CCN(Cc3cc(C(C)C)no3)CC2)CC1=O | -3.79
74 | CCCN(Cc1nccn1C)C(=O)c1cnn[nH]1 | -1.21
75 | Cc1cc(N2CCC(n3cc(CCCO)nn3)CC2)ccn1 | 3.6
76 | Cc1cccc2cc(C(=O)N3CCN(S(=O)(=O)N(C)C)CC3)n(C)c12 | 7.39
77 | CC(C1CCN(Cc2cnn(C)c2C2CC2)CC1)N1CCCC1 (centres undefined) | 6.29
78 | COc1ccccc1Oc1ncccc1CNC(=O)C1COC(=O)N1 (centres undefined) | -6.01
79 | Cc1nn(C)cc1CNCc1ccc(N(C)C)cc1 | -11.9
80 | COc1ccc(-c2nccnc2C2CCN(C(C)=O)CC2)cc1 | -4.43
81 | CS(=O)(=O)N1CCC(C(=O)NC(Cc2ccsc2)c2ccccn2)CC1 (centres undefined) | -2.91
82 | COc1ccccc1N1CCC(CNCc2ccc(C#N)cc2)C1 (centres undefined) | -12.1
83 | O=C(CCc1nc2ccccc2[nH]1)N1CCCC(n2cccn2)C1 (centres undefined) | -15.9
84 | c1ccc(-c2cnc(CN3CCCC3Cn3cccn3)o2)cc1 (centres undefined) | -13.6
85 | O=C1OCCC1N1CCN(C(=O)Cc2ccccc2Cl)CC1 (centres undefined) | -9.2
86 | COc1cccc(S(=O)(=O)CCNC2CCc3ncnn3C2)c1 (centres undefined) | 2.53
87 | CCn1cc(CN2CCCN(C(=O)c3ccoc3)CC2)cn1 | -18.8
88 | CCc1nccn1C1CCCN(C(=O)c2ccc3nncn3c2)C1 (centres undefined) | -12.7

Row | Structure (SMILES) | cytotoxicity at 10 µM [%]
89 | COc1cc(C(C)=O)ccc1OCC(=O)N(C)Cc1cnn(C)c1 | -3.88
90 | COCCN1CCC(CNC(=O)C2(c3cc(C)cc(C)c3)CCC2)C1 (centres undefined) | -7.4
91 | CC(C)c1nc(C2CCCN(C(=O)CCCn3cncn3)C2)no1 (centres undefined) | -3.29
92 | CCc1c(C(=O)NCC(=O)OCC2CC2)cnn1-c1ccc(C)cc1 | -3.81
93 | O=C(NCCNc1ncccn1)C1CCN(CC(F)(F)F)CC1 | -5.6
94 | COc1ccc(F)cc1C(C)NC(=O)Cn1ccc(=O)n(C)c1=O (centres undefined) | -8.35
95 | Cc1cnn(CC2CCCN2Cc2nccn2C)c1 (centres undefined) | 3.54
96 | O=C(NCC(O)CN1CCc2ccccc2C1)Nc1cccnc1 (centres undefined) | 3.2
97 | CC(C)c1nc(C2CCCN(C(=O)c3ccc4[nH]cnc4c3)C2)no1 (centres undefined) | -3.87
98 | CCOc1ccc(CC(CNC(=O)c2ccoc2)C(N)=O)cc1 (centres undefined) | 5.37
99 | Cc1noc(C2CCCN(C(=O)c3ccc(Br)cc3F)C2)n1 (centres undefined) | -8.06
100 | CC(=O)N1CCN(Cc2ccncc2)CC2(CC(=O)N(C)C2)C1 (centres undefined) | -1.83
101 | CN(C)CCN1CCC2(CC1)CN(Cc1cccnc1)C(=O)CO2 | -106
102 | CS(=O)(=O)NCc1cnc2n1CCN(Cc1ccccn1)CC2 | 8.85
103 | O=C(NCc1ccccn1)[C@H]1COC[C@H]2CN(c3ncccn3)C[C@H]21 | 9.19
104 | Cc1nc(CN2CCN(CC3CCOC3)Cc3cccnc32)cs1 (centres undefined) | 11
105 | Cc1nc(CN2Cc3nccn3CC(COCC3CC3)C2)cs1 (centres undefined) | 11.3
106 | COCCN1CCC2(CC1)CC1(CCN(S(C)(=O)=O)CC1)N(C)C2=O | 0.964
107 | CC(C)N1CCOCC2(CN(Cc3cccs3)CCO2)C1 (centres undefined) | 3.71
108 | Cc1noc(C)c1CN1C[C@H]2CN(Cc3cccc(F)c3)C[C@H]2C1 | -114
109 | Cn1cnc(S(=O)(=O)N2C[C@H](OCC3CC3)[C@H]3OCCC[C@H]32)c1 | -149
